Holding throughout (format): ADME, organism-based
Series [1] relates to Homo sapiens. The series is described as follows: Oral clearance in chronic hepatitis B virus infected patient assessed as (1-((2-amino-9H-purin-9-yl)methyl)cyclopropoxy)me at 60 mg, po qd for 4 weeks by LC-MS analysis. To be noted: in vivo, 672 h. The essentials:
(§1)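 Oral LB80380 was given once daily for 4 weeks to CHB patients. Plasma LB80331 was quantified by validated LC-MS/MS after protein precipitation, with stable-isotope internal standard, at baseline and steady state (weeks 2–4), 0–24 h postdose. Noncompartmental CL/F was calculated as dose (adjusted for LB80380/LB80331 molecular weights) divided by AUC (AUC0-∞ single dose; AUC0-24 steady state).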

Series [2] has as its system Plasma. The series can be described thus: Cmax in CD-1 mouse plasma assessed as (1-((2-amino-9H-purin-9-yl)methyl)cyclopropoxy)me at 30 mg/kg, po administered as single dose by LC-MS analysis. On the set-up: dose 30 mg/kg, route oral. To be noted: in vivo. The essentials:
(§2)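 Male CD-1 mice given a single oral dose in 100% PEG 400. Samples extracted with perchloric acid and neutralized with ammonium bicarbonate. One aliquot assayed for the free analyte; the other treated with calf intestinal phosphatase to give the total including di-/triphosphates. Analysis by LC-MS/MS.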

The test system of series [3] is Homo sapiens. The series can be described thus: Tmax in chronic hepatitis B virus infected patient assessed as (1-((2-amino-9H-purin-9-yl)methyl)cyclopropoxy)me at 30 mg, po qd for 4 weeks by LC-MS analysis. Conditions: in vivo, 672 h. Put shortly:
(§3)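 Daily oral LB80380 was given to CHB patients over 4 weeks. Blood was drawn on day 1 and at steady state (weeks 2–4), predose and 0.5–24 h postdose. Plasma LB80331 (LLOQ 5 ng/ml) and LB80317 (LLOQ 10 ng/ml) were measured by LC-MS/MS after protein-precipitation extraction. Tmax was taken by noncompartmental analysis.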

Series [4] deals with Homo sapiens. The series is described as follows: Cmax in chronic hepatitis B virus infected patient assessed as (1-((2-amino-9H-purin-9-yl)methyl)cyclopropoxy)me at 60 mg, po qd for 4 weeks by LC-MS analysis. Conditions: in vivo, 672 h. On the set-up: dose 60 mg, route oral. Put shortly:
(§4)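 CHB patients, oral once daily for 4 weeks. Plasma sampled at steady state (weeks 2–4), predose and at 0.5, 1, 2, 3, 4, 6, 8 and 24 h postdose. LB80331 measured by validated LC-MS/MS (LLOQ 5 ng/ml) after protein precipitation with a stable-isotope internal standard. Cmax by noncompartmental analysis.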

The test system of series [5] is Plasma. The series can be described thus: Half life in CD-1 mouse plasma assessed as (1-((2-amino-9H-purin-9-yl)methyl)cyclopropoxy)me at 30 mg/kg, po administered as single dose by LC-MS analysis. Also on record: dose 30 mg/kg, route oral. Conditions: in vivo. The essentials:
as §2

Series [6] concerns Homo sapiens. The series is described as follows: Cmax in chronic hepatitis B virus infected patient assessed as (1-((2-amino-9H-purin-9-yl)methyl)cyclopropoxy)me at 120 mg, po qd for 4 weeks by LC-MS analysis. Also on record: dose 120 mg, route oral. To be noted: in vivo, 672 h. Put shortly:
as §4

Series [7] has as its system Homo sapiens. The series can be described thus: Cmax in chronic hepatitis B virus infected patient assessed as (1-((2-amino-9H-purin-9-yl)methyl)cyclopropoxy)me at 30 mg, po administered as single dose by LC-MS analysis. Also on record: dose 30 mg, route oral. Conditions: in vivo. The essentials:
(§5)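 CHB patients (HBsAg/HBeAg positive), six per dose cohort, given a first oral dose on day 1. Plasma sampled at baseline. Analysis by validated LC-MS/MS after protein precipitation with a stable-isotope internal standard; LLOQ 5 ng/ml for LB80331. Noncompartmental analysis gives Cmax and AUC0-∞.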

Series [8] relates to Liver. The series can be described thus: AUC (0 to 36 hrs) in CD-1 mouse liver assessed as (1-((2-amino-9H-purin-9-yl)methyl)cyclopropoxy)me at 30 mg/kg, po administered as single dose by LC-MS analysis. On the set-up: time < 36 hr, dose 30 mg/kg, route oral. To be noted: in vivo. The essentials: as §2
The subject of series [9] is Homo sapiens. The series can be described thus: Tmax in chronic hepatitis B virus infected patient assessed as (1-((2-amino-9H-purin-9-yl)methyl)cyclopropoxy)me at 240 mg, po qd for 4 weeks by LC-MS analysis. To be noted: in vivo, 672 h. Put shortly:
as §3

In series [10] the test system is Homo sapiens. The series is described as follows: Oral clearance in chronic hepatitis B virus infected patient assessed as (1-((2-amino-9H-purin-9-yl)methyl)cyclopropoxy)me at 240 mg, po qd for 4 weeks by LC-MS analysis. To be noted: in vivo, 672 h. Put shortly: as §1
The test system of series [11] is Homo sapiens. The series is described as follows: Oral clearance in chronic hepatitis B virus infected patient assessed as (1-((2-amino-9H-purin-9-yl)methyl)cyclopropoxy)me at 120 mg, po administered as single dose by LC-MS analysis. To be noted: in vivo. The essentials:
as §1

Series [12] deals with Homo sapiens. The series can be described thus: Oral clearance in chronic hepatitis B virus infected patient assessed as (1-((2-amino-9H-purin-9-yl)methyl)cyclopropoxy)me at 240 mg, po administered as single dose by LC-MS analysis. Conditions: in vivo. The essentials: as §1
In series [13] the test system is Homo sapiens. The series is described as follows: Half life in chronic hepatitis B virus infected patient assessed as (1-((2-amino-9H-purin-9-yl)methyl)cyclopropoxy)me at 120 mg, po qd for 4 weeks by LC-MS analysis. Conditions: in vivo, 672 h. The essentials:
(§6)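 CHB patients given LB80380 orally once daily for 4 weeks. Plasma was sampled on day 1 and at steady state (weeks 2–4), predose and 0.5, 1, 2, 3, 4, 6, 8 and 24 h postdose. LB80331 was measured by validated LC-MS/MS (LLOQ 5 ng/ml). Terminal-phase apparent t1/2 came from noncompartmental analysis and was flagged if extrapolated AUC exceeded 20% of AUC0-24.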

The test system of series [14] is Liver. The series is described as follows: Half life in CD-1 mouse liver assessed as di- and triphosphates of (1-((2-amino-9H-purin-9-yl)methyl)cyclopropoxy)me at 30 mg/kg, po administered as single dose by LC-MS analysis. Also on record: dose 30 mg/kg, route oral. To be noted: in vivo. Put shortly: as §2
The subject of series [15] is Homo sapiens. The series can be described thus: Cmax in chronic hepatitis B virus infected patient assessed as (1-((2-amino-9H-purin-9-yl)methyl)cyclopropoxy)me at 120 mg, po administered as single dose by LC-MS analysis. Conditions: in vivo. On the set-up: dose 120 mg, route oral. The essentials:
as §5

The test system of series [16] is Homo sapiens. The series can be described thus: Half life in chronic hepatitis B virus infected patient assessed as (1-((2-amino-9H-purin-9-yl)methyl)cyclopropoxy)me at 240 mg, po qd for 4 weeks by LC-MS analysis. Conditions: in vivo, 672 h. Put shortly: as §6
Series [17] concerns Homo sapiens. The series can be described thus: Tmax in high fat diet fed healthy human assessed as (1-((2-amino-9H-purin-9-yl)methyl)cyclopropoxy)me assessed as (1-((2-amino-9H-purin-9-yl)methyl)cyclopropoxy)me at 60 mg, po administered as single dose by LC-MS analysis. To be noted: in vivo. The essentials: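 Healthy subjects received a single oral 60-mg dose after a high-fat breakfast or after an overnight fast. Plasma LB80331 was assayed by validated LC-MS/MS (LLOQ 5 ng/ml; intra- and interassay precision and accuracy <10%). Tmax was obtained by noncompartmental analysis.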

Take `Nc1ncc2ncn(CC3(OCP(=O)(O)O)CC3)c2n1` [BESIFOVIR]: the apparent clearance (CL/F) (usually the apparent clearance, not corrected for the fraction that reaches the circulation) with Homo sapiens [1] stood at 273 mL/min; with Homo sapiens [10], 416 mL/min; in the series with Homo sapiens [11] it was 273 mL/min; in the series on Homo sapiens [12] it was 363 mL/min. Further, the maximum concentration (Cmax) – broadly, the peak of the concentration-time curve – came to 6 µM in the series with Plasma [2]; 362 ng/mL in the series on Homo sapiens [4]; 696 ng/mL in the series with Homo sapiens [6]; 200 ng/mL with Homo sapiens [7]; 805 ng/mL in the series with Homo sapiens [15]. Further, the Tmax (commonly the time from dosing to the highest level) turned out to be 2 h in the series with Homo sapiens [3], 2 h in the series with Homo sapiens [9] and 4 h in the series with Homo sapiens [17]. Also, the t1/2 worked out at 2 h with Plasma [5], 3.1 h in the series with Homo sapiens [13], 3.2 h in the series with Liver [14] and 3.3 h with Homo sapiens [16]. Also, in the series with Liver [8], the AUC (in general, concentration integrated over time) came out at 102 µM·h.

For the origin of these results see ChEMBL document CHEMBL1649179, “Pharmacokinetics of LB80331 and LB80317 following oral administration of LB80380, a new antiviral agent for chronic hepatitis B (CHB), in healthy adult subjects, CHB patients, and mice” (Antimicrob Agents Chemother, 2009).
